This test deals with T1, Calpain-2 catalytic subunit (Homo sapiens, UniProt P17655).
T1 sequence (P17655 whole entry): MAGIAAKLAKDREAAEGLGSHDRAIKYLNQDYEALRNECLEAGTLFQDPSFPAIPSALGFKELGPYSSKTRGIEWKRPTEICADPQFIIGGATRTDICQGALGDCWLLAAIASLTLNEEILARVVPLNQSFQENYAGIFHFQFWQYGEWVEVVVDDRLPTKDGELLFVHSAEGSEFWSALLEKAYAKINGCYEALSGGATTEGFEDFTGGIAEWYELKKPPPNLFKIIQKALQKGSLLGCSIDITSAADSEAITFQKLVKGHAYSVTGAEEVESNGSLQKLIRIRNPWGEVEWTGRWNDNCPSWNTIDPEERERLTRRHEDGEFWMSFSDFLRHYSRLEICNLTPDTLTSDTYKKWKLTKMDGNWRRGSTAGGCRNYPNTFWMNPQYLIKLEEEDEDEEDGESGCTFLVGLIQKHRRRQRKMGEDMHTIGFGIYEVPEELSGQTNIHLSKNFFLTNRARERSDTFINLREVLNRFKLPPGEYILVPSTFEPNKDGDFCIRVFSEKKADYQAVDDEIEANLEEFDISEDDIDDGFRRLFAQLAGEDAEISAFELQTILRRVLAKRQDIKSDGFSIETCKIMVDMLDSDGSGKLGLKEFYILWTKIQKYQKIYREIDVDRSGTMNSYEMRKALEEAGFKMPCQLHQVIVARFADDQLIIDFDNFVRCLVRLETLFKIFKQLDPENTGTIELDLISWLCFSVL
Kind of test: Compound was evaluated for the inhibition of Cysteine protease Calpain 2. Put shortly:
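Calpain assay in 25 mM Tris, pH 8.0, with 10 mM CaCl₂ and 5% DMSO. Suc-Leu-AMC hydrolysis was read as initial velocity (t = 30-60 s) after a 30 s delay, at room temperature. Five or more inhibitor concentrations (not above 2 × K_obs) were used at two fixed substrate levels. Ki came from Dixon plots (1/v vs I) averaged over triplicates.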

What is called Ki is a dissociation constant, usually derived from enzyme kinetics or from competition with a known ligand. High values mean weaker binding, low ones tighter binding. Compound `CCC(NC(=O)C(CC(C)C)NC(=O)OCc1ccccc1)C(=O)C(=O)NCc1ccccc1` (stereo not drawn) [[1-(1-Benzylaminooxalyl-propylcarbamoyl)-3-methyl-butyl]-carbamic acid benzyl ester] yielded a Ki of 350 nM.
On to `CCC(NC(=O)C(CC(C)C)NC(=O)OCc1ccccc1)C(=O)C(=O)NCC(O)c1cccc(Oc2cccc(C(F)(F)F)c2)c1` (stereo not drawn) [[1-(1-{2-Hydroxy-2-[3-(3-trifluoromethyl-phenoxy)-phenyl]-ethylaminooxalyl}-propylcarbamoyl)-3-methyl-butyl]-carbamic acid benzyl ester], for which the Ki amounted to 280 nM.
With `CCC(NC(=O)C(CC(C)C)NC(=O)OCc1ccccc1)C(=O)C(=O)NCC(O)c1cccc(Oc2ccc(Cl)c(Cl)c2)c1` (stereo not drawn) [[1-(1-{2-[3-(3,4-Dichloro-phenoxy)-phenyl]-2-hydroxy-ethylaminooxalyl}-propylcarbamoyl)-3-methyl-butyl]-carbamic acid benzyl ester] the figure was 120 nM; with `CCC(NC(=O)C(CC(C)C)NC(=O)OCc1ccccc1)C(=O)C(=O)NC` (stereo not drawn) [[3-Methyl-1-(1-methylaminooxalyl-propylcarbamoyl)-butyl]-carbamic acid benzyl ester], 83 nM.
With `CCC(NC(=O)C(CC(C)C)NC(=O)OCc1ccccc1)C(=O)C(=O)NCCNC(=O)CCCC[C@@H]1SC[C@@H]2NC(=O)N[C@@H]21` (stereo partly drawn) [[3-Methyl-1-(1-{2-[5-((3aR,6S,6aS)-2-oxo-hexahydro-thieno[3,4-d]imidazol-6-yl)-pentanoylamino]-ethylaminooxalyl}-propylcarbamoyl)-butyl]-carbamic acid benzyl ester] the figure was 280 nM; with `CCOC(CNC(=O)C(=O)C(CC)NC(=O)C(CC(C)C)NC(=O)OCc1ccccc1)OCC` (stereo not drawn) [{1-[1-(2,2-Diethoxy-ethylaminooxalyl)-propylcarbamoyl]-3-methyl-butyl}-carbamic acid benzyl ester], 160 nM; with `CCC(NC(=O)C(CC(C)C)NC(=O)OCc1ccccc1)C(=O)C(=O)NCC(OC)OC` (stereo not drawn) [{1-[1-(2,2-Dimethoxy-ethylaminooxalyl)-propylcarbamoyl]-3-methyl-butyl}-carbamic acid benzyl ester], 100 nM.
On to `CCC(NC(=O)C(CC(C)C)NC(=O)OCc1ccccc1)C(=O)C(=O)NCC(O)c1cccc2ccccc12` (stereo not drawn) [{1-[1-(2-Hydroxy-2-naphthalen-1-yl-ethylaminooxalyl)-propylcarbamoyl]-3-methyl-butyl}-carbamic acid benzyl ester], for which the Ki was 170 nM.
Compound `CCC(NC(=O)C(CC(C)C)NC(=O)OCc1ccccc1)C(=O)C(=O)NCC(O)c1ccc2ccccc2c1` (stereo not drawn) [{1-[1-(2-Hydroxy-2-naphthalen-2-yl-ethylaminooxalyl)-propylcarbamoyl]-3-methyl-butyl}-carbamic acid benzyl ester] had a Ki of 110 nM.
With `CCC(NC(=O)C(CC(C)C)NC(=O)OCc1ccccc1)C(=O)C(=O)NCC(O)c1c(F)c(F)c(F)c(F)c1F` (stereo not drawn) [{1-[1-(2-Hydroxy-2-pentafluorophenyl-ethylaminooxalyl)-propylcarbamoyl]-3-methyl-butyl}-carbamic acid benzyl ester] the figure was 200 nM; with `CCCC(NC(=O)C(CC(C)C)NC(=O)OCc1ccccc1)C(=O)C(=O)NCC(O)c1ccccc1` (stereo not drawn) [{1-[1-(2-Hydroxy-2-phenyl-ethylaminooxalyl)-butylcarbamoyl]-3-methyl-butyl}-carbamic acid benzyl ester], 11000 nM; with `CCC(NC(=O)C(CC(C)C)NC(=O)OCc1ccccc1)C(=O)C(=O)NCC(O)c1ccccc1` (stereo not drawn) [{1-[1-(2-Hydroxy-2-phenyl-ethylaminooxalyl)-propylcarbamoyl]-3-methyl-butyl}-carbamic acid benzyl ester], 15 nM.
With `CCC(NC(=O)C(CC(C)C)NC(=O)OCc1ccccc1)C(=O)C(=O)NCCO` (stereo not drawn) [{1-[1-(2-Hydroxy-ethylaminooxalyl)-propylcarbamoyl]-3-methyl-butyl}-carbamic acid benzyl ester] the figure was 78 nM.

Values taken from BindingDB's records for doi:10.1021/jm950541c (Georgia Institute of Technology, 1996).
